Molecules are shown by their SMILES. Active and inactive are the calls of the source.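 How the source made its calls: active means inhibitors lowering the signal whose fitted half-maximal concentration is at most twice the top valid tested dose; inconclusive means flat curve with partial inhibition, or a poor curve fit; inactive means effect opposite to expected, flat near zero, or too weak.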

In one test the target is PvdQ acyl-homoserine lactone acylase (Pseudomonas aeruginosa LESB58). Description: inhibition of P. aeruginosa PvdQ enzyme – biochemical, 4-MU laurate fluorescence, dry powder, set 3, dose response (AID 623991). The settings on record: Purified PvdQ, 4-MU laurate hydrolysis. A digest of the protocol: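 Test system – P. aeruginosa PvdQ acylase · Measured by – fluorescence, excitation 303–367 nm, emission 440–460 nm, reads at 0 and 60 min · Times – 30 min enzyme-compound pre-incubation, then 60 min substrate reaction, room temperature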
`N#CC(c1ccc(Cl)cc1)N1CCCC1` (stereo not given): the AC50 is 1830 nM. Take `N#CC1c2ccc(Cl)cc2CCc2cccnc21` (stereo not given): the AC50 was 11200 nM. For the compound `N#CC(c1ccc(Cl)cc1)c1ncccc1Cl` (stereo not given), the AC50 is 3.09 nM. On the same count and under the same terms, then `CN(C)CCCC(C#N)c1ccc(F)cc1` (stereo not given), with 589 nM.

Consider `N#CC(c1ccc(F)cc1)c1cccc(C(F)(F)F)n1` (stereo not given), for which the half-maximal activity concentration (AC50) was 4.71 nM. As for `CCCCC(C#N)c1ccc(Cl)cn1` (stereo not given), the concentration at half-maximal activity (AC50) was 3470 nM. In the case of `CCCCC(c1ccc(Cl)cc1)c1nn[nH]n1` (stereo not given), the half-maximal activity concentration (AC50) is 3190 nM.

For `CCCCC(C#N)c1ccc(F)cc1` (stereo not given), the concentration at half-maximal activity (AC50) is 607 nM.

For `N#CC(c1ccc(Cl)cc1)c1ccccn1` (stereo not given), the AC50 was 296 nM. On the same count and under the same terms, then `N#CC(c1ccc(Cl)cc1)c1cccc(Cl)n1` (stereo not given), with 36.8 nM; and `CCCCC(C#N)c1ccc(Cl)cc1` (stereo not given), with 1070 nM.

`N#Cc1cccc(C(C#N)c2ccc(F)cc2)n1` (stereo not given): the half-maximal activity concentration (AC50) is 200 nM. As to `COCCOCCC(C#N)c1ccc(F)cc1` (stereo not given), the concentration at half-maximal activity (AC50) is 165 nM.

On to `N#CC(c1cccc(C(F)(F)F)n1)c1ccc(Cl)cc1F` (stereo not given), for which the AC50 is under 3 nM. For `N#CC(c1ccc(F)cc1)c1cccc(Cl)n1` (stereo not given), the half-maximal activity concentration (AC50) is 119 nM.

In the case of `N#CC(c1ccc(C(F)(F)F)c(Cl)n1)c1ccccc1OC(F)(F)F` (stereo not given), the AC50 is 12200 nM. As to `CN(C)CCCC(C#N)c1ccc(Cl)cc1` (stereo not given), the concentration at half-maximal activity (AC50) was 17900 nM. Still for that read-out and setting: then `COCCOCCC(C#N)c1ccc(Cl)cc1` (stereo not given), with 7770 nM. On to `N#CC(c1ccc(Cl)cc1)c1cccc(C(F)(F)F)n1` (stereo not given), for which the half-maximal activity concentration (AC50) was 25.4 nM. Regarding `COCCC(C#N)c1ccc(F)cc1` (stereo not given), the half-maximal activity concentration (AC50) was 1270 nM.

Turning to `N#CC(c1cccc(Cl)n1)c1ccc(Cl)cc1F` (stereo not given), the concentration at half-maximal activity (AC50) is 15.6 nM. The same measure, in the same setting: the figure for `COCCC(C#N)c1ccc(Cl)cc1` (stereo not given) is 6270 nM.

The test is the same for the next values; noted with them: Purified PvdQ, 4-MU laurate hydrolysis, at 19.5 µM (top of the series).
As for `CCCCC(C#N)c1ccccn1` (stereo not given), the “activity change, negative = inhibition” value was “inactive”. Take `COCCNC(C#N)c1ccc(Cl)cc1` (stereo not given): the “activity change, negative = inhibition” value is “inactive”. The same measure, in the same setting: the entry for `CCCCC(C#N)c1ccc(F)cn1` (stereo not given) is “inactive”.

These data come from PubChem BioAssay AID623991 (Broad Institute, 2012).
